FN deposit inh = inhibitors of fibronectin matrix deposition, primary screen, AH1F cells, Alexa488-fibronectin fluorescence, plate reader. AH1F fibroblasts, overnight. inhibition, % at 12.6 µM. hit rate 0.086% among 350,000;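 active = mean inhibition across replicates of 30% or more, regardless of how many single replicates reach that level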;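 note: positive control wells lacked labelled fibronectin entirely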
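Schedule: 1 h cell adhesion before compound, then overnight fibronectin incubation; test system: AH1F fibroblast monolayer depositing Alexa488-labelled fibronectin into matrix; quantity: 10000 AH1F cells per well; probe or stimulus: fluorescent fibronectin at 24 nM final; signal: fluorescence, ex 485 nm, em 525 nm; evaluation: percent inhibition as loss of matrix-bound fibronectin fluorescence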
E-selectin induc = E-selectin induction in HUVECs, primary screen, imaging, HUVEC, immunofluorescence imaging, single point. P16581. normalized: neutral wells 0, TNF-alpha wells 100. activation, % at 7.58 µM. hit rate 0.37% among 260,000;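 active = mean E-selectin-positive cell signal at least 10% of the positive control, reached in at least 60% of replicates, without over 20% cell loss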
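Assay system: HUVEC, human umbilical vein endothelial cells / Amount: 3,000 HUVEC/well / Controls: TNF-alpha positive control, DMSO neutral control / Compound dosing: single concentration / Medium: EGM-2 over gelatin coat / Evaluation: percent E-selectin-positive cells / Signal: immunofluorescence imaging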
Ecoli rRNA inh = reduced GFP signal of wild-type E. coli, primary screen, bacterial rRNA inhibitor project, GFP/RFP fluorescence, OD600, single point; E. coli WT GFP vs humanized-ribosome RFP mutants, 24 h; active compounds read low; DMSO median 0, no signal -100; GFP signal change (wild-type ribosome), % (concentration not given with the values); hit rate 1.6% among 350,000;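 active = significant combined selectivity score with lowered wild-type GFP, culture density cut under 30%, mutant RFP and density less affected; inactive = any of these conditions unmet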
C2C12 statin = suppressors of statin myotoxicity in C2C12 myotubes, primary screen, cell-based, single point, plate reader; C2C12 myotubes + simvastatin, ATP luminescence, 48 h; scaled: DMSO 0, geranylgeraniol control 100; rescue of ATP level, % at 7.49 µM; hit rate 0.78% among 330,000; AID 602340, 2012;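 active = mean ATP rescue above about 67%, or every replicate alone reaching that limit, limit read from the data, passing the limit was not always enough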;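 note: myotubes were challenged with 10 µM simvastatin during compound exposure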
SIRT5 block = SIRT5 desuccinylase inhibitors, primary screen, biochemical, fluorescence imaging, single point, set 5. Purified SirT5, succinyl-peptide AMC, trypsin-coupled fluorescence. inhibition, % at 15 µM. hit rate 1.1% among 330,000. AID 652115, 2013; in the data active = inhibition above about 15%
Target sequence (Q9NXA8 whole entry, looked up): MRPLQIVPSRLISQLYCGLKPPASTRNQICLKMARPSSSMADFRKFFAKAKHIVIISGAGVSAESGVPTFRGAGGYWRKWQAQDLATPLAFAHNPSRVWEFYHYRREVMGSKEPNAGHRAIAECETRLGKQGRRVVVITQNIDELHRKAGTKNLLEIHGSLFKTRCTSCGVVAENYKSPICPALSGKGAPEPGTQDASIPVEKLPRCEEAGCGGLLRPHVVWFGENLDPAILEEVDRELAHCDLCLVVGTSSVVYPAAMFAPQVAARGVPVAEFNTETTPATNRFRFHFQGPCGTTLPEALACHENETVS
FGF22 binding = binders of human FGF22 protein, primary screen, FGF22 synaptogenesis inhibitor project, biophysical, thermal shift, single point; Fibroblast growth factor 22 (Homo sapiens), Q9HCT0; recombinant FGF22 thermal shift, SYPRO orange fluorescence; percent of sucrose octasulfate shift, DMSO zero; activity (Tm shift, normalised), % at 9.99 µM; hit rate 1.5% among 340,000;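 active = mean Tm shift, scaled 0 neutral to 100 positive control, at about 1.3% or above, every replicate too, limit read from the data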
Target sequence (Q9HCT0 whole entry, looked up): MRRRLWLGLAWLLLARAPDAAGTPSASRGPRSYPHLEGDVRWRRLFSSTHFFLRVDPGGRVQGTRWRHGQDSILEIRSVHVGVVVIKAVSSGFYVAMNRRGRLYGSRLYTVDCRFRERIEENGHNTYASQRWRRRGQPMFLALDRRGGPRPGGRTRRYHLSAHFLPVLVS
Numbers without * were called inactive; ! = not active in a repeat. The list is not random: actives were taken first. Their share in the collection is about 4%.

Results for Cn1ncc(N=Cc2ccccc2O)c1C(=O)Nc1ccccc1 ?
C2C12 statin: 117.5*

How did O=C(Nc1ccccc1N1CCN(C(=O)c2ccccc2)CC1)c1ccc([N+](=O)[O-])o1 do in these assays?
FN deposit inh: -9.4; Ecoli rRNA inh: -25.1*; C2C12 statin: 10.7; SIRT5 block: -0.9; FGF22 binding: -0.1

What do the screens show for `COc1ccc2c(c1OC)C(=O)N(c1ccc(O)cc1)C2=O`?
FN deposit inh: 6.9; Ecoli rRNA inh: 5.5; SIRT5 block: -0.8; FGF22 binding: 43.2*

Results for CO[C@@H]1CN(C)C(=O)c2cc(NS(=O)(=O)CC(F)(F)F)ccc2OC[C@H](C)N(CC2CCCCC2)C[C@@H]1C ?
FN deposit inh: 2.3; E-selectin induc: -0.2; Ecoli rRNA inh: -0.5; C2C12 statin: -18.1; SIRT5 block: 6.1; FGF22 binding: -0.2

What do the screens show for `COCC#Cc1cnc2c(c1)C(=O)N([C@@H](C)CO)C[C@@H](C)[C@H](CN(C)C(=O)CCN1CCCCC1)O2`?
E-selectin induc: -0.3; Ecoli rRNA inh: 4.4; C2C12 statin: 7.7; SIRT5 block: -2.7; FGF22 binding: -0.3

Results for COCCCNCC(O)COc1cccc2[nH]c(C)cc12 (centres undefined) ?
Ecoli rRNA inh: 17.9; SIRT5 block: -0.8; FGF22 binding: 1.4*

What do the screens show for `[N-]=[N+]=NC[C@H](Cc1ccccc1)N1CC[C@@H](OCc2ccccc2)CCC1=O`?
FN deposit inh: 7.2; E-selectin induc: 0.0; Ecoli rRNA inh: -24.6*; C2C12 statin: 0.0; FGF22 binding: -0.2

How did O=C(c1ccccc1)c1ccc2nc(-c3ccc(NC(=O)c4ccccc4F)cc3)[nH]c2c1 do in these assays?
C2C12 statin: -121.7

What do the screens show for `COc1ccc(NC(=O)N(C)C[C@@H]2Oc3c(NC(=O)c4cc(C)nn4C)cccc3C(=O)N([C@H](C)CO)C[C@H]2C)cc1`?
Ecoli rRNA inh: 4.6; C2C12 statin: -8.0; SIRT5 block: -0.5; FGF22 binding: 0.0

What do the screens show for `O=C(CSc1nc2ccccc2[nH]1)c1ccc2c(c1)OCO2`?
FN deposit inh: 3.4; C2C12 statin: -4.7

Results for COc1ccc(NC(=O)c2ccc(-c3ccc([N+](=O)[O-])cc3)o2)cc1OC ?
FN deposit inh: -0.8; Ecoli rRNA inh: -42.3*; SIRT5 block: 3.2; FGF22 binding: -0.1

How did COc1ccccc1-c1cc(C(F)(F)F)nc(S(=O)(=O)CCCC(=O)N2CCCCC2C)n1 (centres undefined) do in these assays?
FN deposit inh: 16.1; C2C12 statin: 84.0*

What do the screens show for `O=C(CC1NCCNC1=O)OCc1ccccc1` (centres undefined)?
C2C12 statin: 96.4*

What do the screens show for `CCO[C@H]1OC(C(=O)O)=C[C@@H](c2ccc3c(c2)OCO3)[C@@H]1CCCO`?
FN deposit inh: -18.0; E-selectin induc: 0.6; Ecoli rRNA inh: 3.9; C2C12 statin: 16.7; SIRT5 block: -1.6; FGF22 binding: 44.5*!

How did CC(=O)c1ccc(N2CC(C)(C)C2=O)cc1 do in these assays?
FN deposit inh: 1.4; Ecoli rRNA inh: 18.7; C2C12 statin: 1.8; SIRT5 block: -4.6; FGF22 binding: 43.0*

What do the screens show for `CC1(C)OC(=O)C(=Cc2ccc(-c3ccc(Cl)c(C(=O)O)c3)o2)C(=O)O1`?
Ecoli rRNA inh: 2.8; SIRT5 block: 4.5; FGF22 binding: -0.1

Results for COC(=O)[C@]1(Cc2ccccc2)N[C@H](CN(C)C(=O)c2ccc(F)cc2)[C@@H]2C(=O)N(C)C(=O)[C@@H]21 ?
FN deposit inh: -2.6; E-selectin induc: 0.2; Ecoli rRNA inh: 12.4; C2C12 statin: 2.6; FGF22 binding: 42.9*

How did CC(=O)Nc1ccc(/C=C2\Sc3ccccc3C2=O)cc1 do in these assays?
FN deposit inh: -1.8; SIRT5 block: 1.7; FGF22 binding: 0.2

What do the screens show for `COc1ccc(NC(=O)Nc2ccc3c(c2)C(=O)N([C@@H](C)CO)C[C@@H](C)[C@H](CN(C)S(=O)(=O)c2ccccc2)OCCCC[C@@H](C)O3)cc1`?
FN deposit inh: -6.8; Ecoli rRNA inh: -3.2; SIRT5 block: 15.2*; FGF22 binding: 0.1

Results for O=C(Nc1ccc([N+](=O)[O-])cc1)C(=O)Nc1cccc(C(=O)O)c1 ?
FN deposit inh: -1.4; Ecoli rRNA inh: 4.2; C2C12 statin: -51.8; SIRT5 block: -4.3; FGF22 binding: -0.4

How did N#C[C@H]1[C@H](c2ccc(C3=CCCC3)cc2)[C@@H](CO)N1C(=O)C1CCOCC1 do in these assays?
FN deposit inh: -13.4; E-selectin induc: 0.2; Ecoli rRNA inh: 3.1; C2C12 statin: -2.2; SIRT5 block: -2.6; FGF22 binding: -0.3

How did O=C(Nc1ccc2c(c1)OCO2)c1ccc(S(=O)(=O)N2CCCC2)cc1 do in these assays?
FN deposit inh: -10.9; E-selectin induc: 1.7; Ecoli rRNA inh: -7.3; SIRT5 block: 1.5; FGF22 binding: 44.9*

What do the screens show for `COc1ccc2c3c(n(C)c2c1)[C@H](CO)N(C(=O)CN(C)C)CC31CN(C(=O)C2CCC2)C1`?
E-selectin induc: 0.0; Ecoli rRNA inh: 3.0

Source: PubChem
